Measurements from ChEMBL document CHEMBL2177095, “Discovery of selective and potent inhibitors of gram-positive bacterial thymidylate kinase (TMK)” (J Med Chem, 2012).
pIC50: −log10 of the molar value. In brackets after ≈: the same amount, converted by molar mass.

Columns and labels:
[1] = Inhibition of Staphylococcus aureus thymidylate kinase assessed as effect on conversion of dTDP to dTMP by luciferin/luciferase reporter gene based assay
[2] = Inhibition of Streptococcus pneumoniae thymidylate kinase assessed as effect on conversion of dTDP to dTMP by luciferin/luciferase reporter gene based assay
Staphylococcus aureus [3] = assay: Antimicrobial activity against methicillin and quinolone-resistant Staphylococcus aureus by broth microdilution method; assay type: functional
Procedure, shortened: (§1)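 MICs were determined against bacterial strains from the AstraZeneca collection. For S. aureus, MSQS means methicillin- and quinolone-sensitive, and MRQR means methicillin- and quinolone-resistant.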

Staphylococcus aureus [4] = assay: Antimicrobial activity against methicillin and quinolone-sensitive Staphylococcus aureus by broth microdilution method; assay type: functional; procedure, shortened: as §1
Streptococcus pneumoniae = assay: Antimicrobial activity against Streptococcus pneumoniae by broth microdilution method; assay type: functional
Procedure, shortened: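 Test organisms were strains from the AstraZeneca collection.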

[5] = Partition coefficient, log D of the compound at pH 7.4 by shake flask method; settings: octanol/water
Candida albicans = assay: Toxicity against Candida albicans; assay type: organism-based
[6] = Toxicity against human A549 cells; assay type: cell-based; settings: read-out: MIC
Thymidylate kinase = molecular target: T1, Thymidylate kinase (Homo sapiens, UniProt P23919); assay: Inhibition of human thymidylate kinase assessed as effect on ATP production by Escherichia coli DdlA and Malachite green reagent based assay
T1 sequence (P23919 whole entry): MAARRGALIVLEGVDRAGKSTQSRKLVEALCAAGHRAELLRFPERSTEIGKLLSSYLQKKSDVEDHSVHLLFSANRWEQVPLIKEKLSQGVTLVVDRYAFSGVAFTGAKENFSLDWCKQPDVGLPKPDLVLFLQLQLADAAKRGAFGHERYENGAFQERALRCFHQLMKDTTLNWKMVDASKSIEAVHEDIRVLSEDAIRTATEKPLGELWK

SMILES | pIC50 [1] | pIC50 [2] | MIC (Staphylococcus aureus [3]) [µg/mL] | MIC (Staphylococcus aureus [4]) [µg/mL] | MIC (Streptococcus pneumoniae) [µg/mL] | logD [5] | MIC (Candida albicans) [µg/mL] | MCC [6] [µg/mL] | pIC50 (Thymidylate kinase)
Cc1cn([C@H]2CCCN(Cc3cccc(Oc4cc(Cl)cc(Cl)c4)c3)C2)c(=O)[nH]c1=O | 5.82 | 6.40 |  |  |  |  |  |  | 
CCCC(C)(C)C[C@H](c1ccc(C(=O)O)c(Oc2cccc(Cl)c2)c1)N1CCC[C@H](n2cc(C)c(=O)[nH]c2=O)C1 | 9.15 | 9.52 | 0.06 (≈ 0.106 µM) | 0.25 (≈ 0.44 µM) | 0.06 (≈ 0.106 µM) | 2 |  |  | 
Cc1cn([C@H]2CCCN(Cc3ccc(C(=O)O)c(Oc4cccc(Cl)c4)c3)C2)c(=O)[nH]c1=O | 7.14 | 8.72 | 32 (≈ 68.1 µM) | 32 (≈ 68.1 µM) | 1 (≈ 2.13 µM) |  |  |  | 
CCC[C@@H](c1ccc(C(=O)O)c(Oc2cccc(Cl)c2)c1)N1CCC[C@H](n2cc(C)c(=O)[nH]c2=O)C1 | 7.74 | 9.22 | 4 (≈ 7.81 µM) | 4 (≈ 7.81 µM) | 0.1 (≈ 0.195 µM) |  |  |  | 
Cc1cn([C@H]2CCCN(Cc3cccc(Oc4cccc(Br)c4)c3)C2)c(=O)[nH]c1=O | 6.22 | 7.00 |  |  |  |  |  |  | 
Cc1cn([C@H]2CCCN([C@@H](CC(C)C)c3ccc(C(=O)O)c(Oc4cccc(Cl)c4)c3)C2)c(=O)[nH]c1=O | 7.87 | 9.22 | 2 (≈ 3.8 µM) | 2 (≈ 3.8 µM) | 0.05 (≈ 0.0951 µM) | 0.9 |  |  | 
CCC(CC)C[C@H](c1ccc(C(=O)O)c(Oc2cccc(Cl)c2)c1)N1CCC[C@H](n2cc(C)c(=O)[nH]c2=O)C1 | > 8.52 | 10.00 | 0.1 (≈ 0.18 µM) | 0.25 (≈ 0.451 µM) | 0.02 (≈ 0.0361 µM) | 1.7 |  |  | 
Cc1cn([C@@H]2CCCN(Cc3cccc(Oc4ccc(Cl)cc4)c3)C2)c(=O)[nH]c1=O | < 3.70 | 5.29 |  |  |  |  |  |  | 
Cc1cn([C@H]2CCCN([C@H](CC3CCOCC3)c3ccc(C(=O)O)c(Oc4cccc(Cl)c4)c3)C2)c(=O)[nH]c1=O | 8.80 | > 10.00 | 8 (≈ 14.1 µM) | 16 (≈ 28.2 µM) | 0.1 (≈ 0.176 µM) | -0.25 |  |  | 
Cc1cn([C@H]2CCCN(Cc3cccc(Oc4cc(F)cc(Cl)c4)c3)C2)c(=O)[nH]c1=O | 5.68 | 7.00 |  |  |  |  |  |  | 
CCC(C)(CC)C[C@H](c1ccc(C(=O)O)c(Oc2cccc(Br)c2)c1)N1CCC[C@H](n2cc(C)c(=O)[nH]c2=O)C1 | 8.89 | 9.52 | 0.03 (≈ 0.049 µM) | 0.1 (≈ 0.163 µM) | 0.03 (≈ 0.049 µM) | 2 |  |  | 
Cc1cn([C@H]2CCCN([C@@H](C)c3ccc(C(=O)O)c(Oc4cccc(Cl)c4)c3)C2)c(=O)[nH]c1=O | 7.53 | 9.00 | 8 (≈ 16.5 µM) | 8 (≈ 16.5 µM) | 0.25 (≈ 0.517 µM) | -0.3 |  |  | 
Cc1cn([C@H]2CCCN([C@H](CC(C)C)c3ccc(C(=O)O)c(Oc4cccc(Cl)c4)c3)C2)c(=O)[nH]c1=O |  | > 9.70 | 1 (≈ 1.9 µM) | 1 (≈ 1.9 µM) | 0.03 (≈ 0.057 µM) | 0.9 |  |  | 
Cc1ccc(Oc2cccc(CN3CCC[C@H](n4cc(C)c(=O)[nH]c4=O)C3)c2)cc1Cl | 5.72 | 6.00 |  |  |  |  |  |  | 
CC[C@H](c1ccc(C(=O)O)c(Oc2cccc(Cl)c2)c1)N1CCC[C@H](n2cc(C)c(=O)[nH]c2=O)C1 (racemic) | 7.86 | 9.22 | 2 (≈ 4.02 µM) | 2 (≈ 4.02 µM) | 0.1 (≈ 0.201 µM) | 0.2 |  |  | 
Cc1cn([C@@H]2CCCN(Cc3cccc(Oc4ccc(Cl)c(Cl)c4)c3)C2)c(=O)[nH]c1=O | < 3.70 | 4.74 |  |  |  |  |  |  | 
Cc1cn([C@H]2CCCN(Cc3cccc(Oc4cccc(Cl)c4)c3)C2)c(=O)[nH]c1=O | 5.92 | 6.82 |  |  |  |  |  |  | 

SMILES | pIC50 [1] | pIC50 [2] | MIC (Staphylococcus aureus [3]) [µg/mL] | MIC (Staphylococcus aureus [4]) [µg/mL] | MIC (Streptococcus pneumoniae) [µg/mL] | logD [5] | MIC (Candida albicans) [µg/mL] | MCC [6] [µg/mL] | pIC50 (Thymidylate kinase)
Cc1cn([C@H]2CCCN(Cc3cccc(Oc4cccc(F)c4)c3)C2)c(=O)[nH]c1=O | 5.49 | 6.40 |  |  |  |  |  |  | 
Cc1cn([C@H]2CCCN([C@@H](CC(C)(C)C)c3ccc(C(=O)O)c(Oc4cccc(Br)c4)c3)C2)c(=O)[nH]c1=O | 8.55 | 9.22 | 1 (≈ 1.71 µM) | 2 (≈ 3.42 µM) | 0.03 (≈ 0.0513 µM) | 1.2 |  |  | 
Cc1cn([C@H]2CCCN(Cc3cccc(Oc4ccc(Cl)c(Cl)c4)c3)C2)c(=O)[nH]c1=O | 5.59 | 6.40 |  |  |  |  |  |  | 
Cc1cn([C@H]2CCCN(Cc3ccc(C(=O)O)c(Oc4cccc(F)c4)c3)C2)c(=O)[nH]c1=O | 6.47 | 7.55 | 128 (≈ 282 µM) | 128 (≈ 282 µM) | 32 (≈ 70.6 µM) | -1 |  |  | 
COc1ccc(Oc2cccc(CN3CCCC(n4cc(C)c(=O)[nH]c4=O)C3)c2)cc1 (racemic) | 3.84 | 5.05 |  |  |  |  |  |  | 
CC[C@@H](c1ccc(C(=O)O)c(Oc2cccc(Cl)c2)c1)N1CCC[C@H](n2cc(C)c(=O)[nH]c2=O)C1 | 7.74 | 8.52 | 4 (≈ 8.03 µM) | 2 (≈ 4.02 µM) | 0.25 (≈ 0.502 µM) | 0.2 |  |  | 
Cc1cccc(Oc2cc(CN3CCC[C@H](n4cc(C)c(=O)[nH]c4=O)C3)ccc2C(=O)O)c1 | 6.94 | 8.10 | 128 (≈ 285 µM) | 64 (≈ 142 µM) | 4 (≈ 8.9 µM) |  |  |  | 
CCC[C@H](c1ccc(C(=O)O)c(Oc2cccc(Cl)c2)c1)N1CCC[C@H](n2cc(C)c(=O)[nH]c2=O)C1 | 8.08 | 9.52 | 1 (≈ 1.95 µM) | 1 (≈ 1.95 µM) | 0.05 (≈ 0.0977 µM) |  | > 64 | > 64 | 3.82
Cc1cn([C@H]2CCCN(Cc3ccc(C(=O)O)c(Oc4cccc(C(F)(F)F)c4)c3)C2)c(=O)[nH]c1=O |  | 8.00 | 64 (≈ 127 µM) | 64 (≈ 127 µM) | 4 (≈ 7.94 µM) | -0.38 | > 64 | > 64 | < 3.70
Cc1cn([C@H]2CCCN([C@H](CC3CCCCC3)c3ccc(C(=O)O)c(Oc4cccc(Cl)c4)c3)C2)c(=O)[nH]c1=O | 9.15 | > 10.00 | 0.1 (≈ 0.177 µM) | 0.25 (≈ 0.442 µM) | 0.01 (≈ 0.0177 µM) |  |  |  | 
Cc1cn(C2CCCN(Cc3cccc(Oc4ccc(Cl)cc4)c3)C2)c(=O)[nH]c1=O (racemic) | 4.46 | 5.89 |  |  |  |  |  |  | 
Cc1cn([C@H]2CCCN(Cc3cccc(Oc4ccc(Cl)cc4)c3)C2)c(=O)[nH]c1=O | 5.07 | 6.40 |  |  |  |  |  |  | 
Cc1cccc(Oc2cccc(CN3CCC[C@H](n4cc(C)c(=O)[nH]c4=O)C3)c2)c1 | 5.57 | 6.52 |  |  |  |  |  |  | 
Cc1cn([C@H]2CCCN(Cc3ccc(C(=O)O)c(Oc4cccc(Br)c4)c3)C2)c(=O)[nH]c1=O | 7.57 | 9.00 | 32 (≈ 62.2 µM) | 16 (≈ 31.1 µM) | 1 (≈ 1.94 µM) | -0.51 |  |  | 
Cc1ccc(Oc2cccc(CN3CCCC(n4cc(C)c(=O)[nH]c4=O)C3)c2)cc1 (racemic) | 4.23 | 5.22 |  |  |  |  |  |  | 
Cc1cn(C2CCCN(Cc3cccc(Oc4cccc(C(F)(F)F)c4)c3)C2)c(=O)[nH]c1=O (racemic) |  | 4.82 |  |  |  |  |  |  | 
Cc1cn([C@H]2CCCN([C@H](CC34CC5CC(CC(C5)C3)C4)c3ccc(C(=O)O)c(Oc4cccc(Br)c4)c3)C2)c(=O)[nH]c1=O | 8.96 | 10.00 | 0.1 (≈ 0.151 µM) | 0.25 (≈ 0.377 µM) | 0.03 (≈ 0.0453 µM) | 2.5 |  |  | 
